{"data": "Experimental data pooled from the literature", "target": "Serine/threonine-protein kinase MARK2 (MARK2, Homo sapiens, UniProt Q7KZI7)", "note": "Compare with care: the assays were run in different laboratories."}
{"Compound": "O=C(Nc1c[nH]nc1C(=O)NC1CCNCC1)c1cc(F)cc(F)c1", "observed": "binding", "technique": "competition with immobilised ligand", "concentration": "1 µM", "remaining binding [%]": 100}
{"Compound": "CN(C)c1nccc(-c2cnc3ncccn23)n1", "observed": "binding", "concentration": "1 µM", "remaining binding [%]": 100}
{"Compound": "CCc1ccccc1C(=O)Nc1n[nH]c2c(C)c(F)c(C3C(C#N)=C(C)N(C)C(C)=C3C#N)cc12", "observed": "cell-free assay", "technique": "competition with immobilised ligand", "concentration": "1 µM", "remaining binding [%]": 40}
{"Compound": "Cc1cnn2ncc(-c3ccnc(N(C)C)n3)c2c1", "observed": "binding", "concentration": "1 µM", "remaining binding [%]": 100}
{"Compound": "C[C@H](NC(=O)c1cnc2n1[C@](C)(Cc1ccc(C#N)cc1)C(=O)N2c1cc(Cl)c(F)c(Cl)c1)C(=O)NC1(c2ccccn2)CC1", "observed": "cell-free assay", "technique": "competition with immobilised ligand", "concentration": "1 µM", "remaining binding [%]": 100}
{"Compound": "Cc1cnc(Nc2ccc(C(=O)N3CCC(N4CCCC4)CC3)cc2)nc1-c1cc2ccccc2s1", "observed": "binding", "technique": "competition with immobilised ligand", "concentration": "1 µM", "remaining binding [%]": 68}
{"Compound": "FC(F)(F)Oc1cccc(-c2cnc3ccc(-c4ccncc4)nn23)c1", "observed": "cell-free assay", "technique": "competition with immobilised ligand", "concentration": "5 µM", "remaining binding [%]": 64}
{"Compound": "C[C@H](c1ccc(F)cc1)N(Cc1cccc(C(=O)O)c1)C(=O)c1cnc2ccccc2c1", "observed": "cell-free assay", "technique": "competition with immobilised ligand", "concentration": "1 µM", "remaining binding [%]": 80}
{"Compound": "N[C@H]1CCN(c2nccc(-c3cnn4ncccc34)n2)C1", "observed": "binding", "concentration": "1 µM", "remaining binding [%]": 100}
{"Compound": "O=C(Nc1cccnn1)N1CCC(=Cc2cccc(Oc3ccc(C(F)(F)F)cn3)c2)CC1", "observed": "cell-free assay", "technique": "competition with immobilised ligand", "concentration": "1 µM", "remaining binding [%]": 100}
{"Compound": "CN(C)c1nccc(-c2cnn3ncccc23)n1", "observed": "binding", "concentration": "1 µM", "remaining binding [%]": 96}
{"Compound": "O=C(O)[C@@H]1[C@@H](Cn2nnc3ccccc3c2=O)CC[C@H]1C(=O)c1ccc(OCCC2CCOCC2)cc1", "observed": "cell-free assay", "technique": "competition with immobilised ligand", "concentration": "1 µM", "remaining binding [%]": 100}
{"Compound": "CCN1CCN(Cc2ccc(C(=O)Nc3ccc(C)c(Oc4ccc5c(c4)CC(=O)N5)c3)cc2C(F)(F)F)CC1", "observed": "binding", "technique": "competition with immobilised ligand", "concentration": "1 µM", "remaining binding [%]": 100}
{"Compound": "c1cnn2ncc(-c3ccnc(N4CCC45COC5)n3)c2c1", "observed": "binding", "concentration": "1 µM", "remaining binding [%]": 63}
{"Compound": "O=C(NCCCC1CCCCC1)c1ccc(CNC(=O)c2cnn(-c3ccccc3)c2C(F)(F)F)cc1", "observed": "cell-free assay", "technique": "competition with immobilised ligand", "concentration": "0.1 µM", "remaining binding [%]": 100}
{"Compound": "O=C(c1ccc(Nc2nccc(-c3cc4ccccc4s3)n2)cc1)N1CCC(N2CCCC2)CC1", "observed": "binding", "technique": "competition with immobilised ligand", "concentration": "1 µM", "remaining binding [%]": 91}
{"Compound": "CN(CCCC(F)(F)F)c1nccc(-c2cnn3ncccc23)n1", "observed": "binding", "concentration": "1 µM", "remaining binding [%]": 100}
{"Compound": "O=S(=O)(NC1CCC(c2cc(F)ccc2F)(S(=O)(=O)c2ccc(Cl)cc2)CC1)C(F)(F)F (stereo not shown)", "observed": "cell-free assay", "technique": "competition with immobilised ligand", "concentration": "1 µM", "remaining binding [%]": 100}
{"Compound": "CC1CCCN1c1nccc(-c2cnn3ncccc23)n1 (stereo not shown)", "observed": "binding", "concentration": "1 µM", "remaining binding [%]": 70}
{"Compound": "O=C(c1ccc(Nc2ncc(Cl)c(-c3ccc(Cl)s3)n2)cc1)N1CCC(N2CCCC2)CC1", "observed": "binding", "technique": "competition with immobilised ligand", "concentration": "1 µM", "remaining binding [%]": 69}
{"Compound": "COc1ncc2cc3ccccc3nc2c1C#N", "observed": "cell-free assay", "technique": "competition with immobilised ligand", "concentration": "5 µM", "remaining binding [%]": 97}
{"Compound": "COc1cnc(Nc2cccc(S(N)(=O)=O)c2)nc1N1CCN(c2ccccc2)CC1", "observed": "binding", "technique": "competition with immobilised ligand", "concentration": "1 µM", "remaining binding [%]": 88}
